Test results taken from ChEMBL document CHEMBL1124595, “Synthesis and biological activity of 3-substituted imidazo[1,2-a]pyridines as antiulcer agents” (1989).

How the values were obtained:
Assay type in all cases: functional
Rattus norvegicus [1] = experiment: Antisecretory activity in gastric fistula rat when administered perorally; conditions: Stomach, po
Procedure, shortened: (§1)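 Chronic gastric fistula rats dosed orally. Activity was taken as percent inhibition of gastric acid secretion. The dose giving 50% inhibition (ED50) was calculated by probit analysis.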

Rattus norvegicus [2] = experiment: Cytoprotective activity in rat when administered 50 mg/kg perorally (Ethyl alcohol as necrotic agent); conditions: route oral
Procedure, shortened: (§2)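 Food was withheld for 24 h and water for 1½–18 h. Rats were dosed orally (3–12 mL vehicle/kg) 60 min before 100% ethanol, 3.0 mL/kg by gavage. They were killed 60 min after insult, and the stomach was opened along the lesser curvature and photographed. Lesion area score ÷4 gave mm²; group mean was compared with controls as % inhibition. Five animals per dose, standard error.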

Rattus norvegicus [3] = experiment: Cytoprotective activity in rats when administered 50 mg/kg perorally (Hydrochloric acid as necrotic agent); conditions: route oral
Procedure, shortened: as §2, with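 “0.75 N HCl,” for “100% ethanol,”, “greater” for “lesser”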

Rattus norvegicus [4] = experiment: Cytoprotective activity in rats when administered 100 mg/kg perorally (Hydrochloric acid as necrotic agent); conditions: route oral
Procedure, shortened: as §2, with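 “0.75 N HCl,” for “100% ethanol,”, “greater” for “lesser”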

Rattus norvegicus [5] = experiment: Cytoprotective activity in rat when administered 30 mg/kg perorally (Ethyl alcohol as necrotic agent); conditions: route oral; procedure, shortened: as §2
Rattus norvegicus [6] = experiment: Antisecretory activity in gastric fistula rat when administered per orally; conditions: Stomach, po; procedure, shortened: as §1
Rattus norvegicus [7] = experiment: Cytoprotective activity in rats when administered 50 mg/kg perorally per orally (Hydrochloric acid as necrotic agent); conditions: route oral
Procedure, shortened: as §2, with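 “0.75 N HCl,” for “100% ethanol,”, “greater” for “lesser”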

Rattus norvegicus [8] = experiment: Cytoprotective activity in rats when administered 30 mg/kg perorally (Hydrochloric acid as necrotic agent); conditions: route oral
Procedure, shortened: as §2, with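 “0.75 N HCl,” for “100% ethanol,”, “greater” for “lesser”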

Rattus norvegicus [9] = experiment: Cytoprotective activity in rats when administered 0.10 mg/kg perorally per orally (Hydrochloric acid as necrotic agent); conditions: route oral
Procedure, shortened: as §2, with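 “0.75 N HCl,” for “100% ethanol,”, “greater” for “lesser”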

Rattus norvegicus [10] = experiment: Cytoprotective activity in rat when administered 0.25 mg/kg perorally (Ethyl alcohol as necrotic agent); conditions: route oral; procedure, shortened: as §2

Structure (SMILES) | ED50 (Rattus norvegicus [1]) [mg/kg] | inhibition in vivo at 50 mg/kg (Rattus norvegicus [2]) [%] | inhibition in vivo at 50 mg/kg (Rattus norvegicus [3]) [%] | further results
Cc1nc2c(OCc3ccccc3)cccn2c1C(C)SCCNc1n[s+]([O-])nc1N (configuration not stated) | > 25 | 57 | 57 | 
Cc1nc2c(OCc3ccccc3)cccn2c1CC#N | 0.9 |  |  | inhibition in vivo at 100 mg/kg (Rattus norvegicus [4]): 68%; inhibition in vivo at 30 mg/kg (Rattus norvegicus [5]): 90%
Cc1nc2ccccn2c1CSCC/N=c1/c(O)c(O)c1=N |  | 0 |  | ED50 (Rattus norvegicus [6]): > 25 mg/kg; inhibition in vivo at 50 mg/kg (Rattus norvegicus [7]): 34%
Cc1nc2c(OCc3ccccc3)cccn2c1C(C)SCCNc1nsnc1N (configuration not stated) | > 25 |  |  | inhibition in vivo at 30 mg/kg (Rattus norvegicus [8]): 62%; inhibition in vivo at 30 mg/kg (Rattus norvegicus [5]): 84%
Cc1nc2ccccn2c1C(C)SCC/N=c1/c(O)c(O)c1=N (configuration not stated) |  | 7 |  | ED50 (Rattus norvegicus [6]): > 25 mg/kg; inhibition in vivo at 50 mg/kg (Rattus norvegicus [7]): 27%
Cc1nc2ccccn2c1C(C)SCCNc1n[s+]([O-])nc1N (configuration not stated) | > 25 | 47 | 36 | 
Cc1nc2ccccn2c1CSCCNc1n[s+]([O-])nc1N (configuration not stated) | > 25 | 2 |  | 
C/N=C(/NC#N)NCCSCc1c(C)nc2ccccn12 | > 25 |  | 60 | inhibition in vivo at 30 mg/kg (Rattus norvegicus [5]): 97%
CCCCC[C@H](O)/C=C/[C@H]1[C@H](O)CC(=O)[C@@H]1C/C=C\CCCC(=O)O [DINOPROSTONE] |  |  |  | ED50 (Rattus norvegicus [6]): 0.83 mg/kg; inhibition in vivo at 0.1 mg/kg (Rattus norvegicus [9]): 70%; inhibition in vivo at 0.25 mg/kg (Rattus norvegicus [10]): 89%
Cc1nc2ccccn2c1C(C)SCCNc1nsnc1N (configuration not stated) | > 25 | 54 | 51 | 
Cc1nc2ccccn2c1CSCCNc1nsnc1N | > 25 | 70 | 24 | 
